Reference: publication PMC6467724 (Journal of medicinal chemistry, 2018)

Columns and labels:
[1] = Microsomal stability assay, human liver microsomes; type: in vitro ADME; conditions: for Clhep (hepatic clearance), Human: predicted from Clint, Qh 21 mL/min/kg
[2] = Microsomal stability assay, rat liver microsomes; type: in vitro ADME, rat (male Sprague-Dawley); conditions: for Clhep (hepatic clearance), Rat: predicted from Clint, Qh 70 mL/min/kg
[3] = Microsomal stability assay, mouse liver microsomes; type: in vitro ADME, mouse (male CD-1); conditions: for Clhep (hepatic clearance), Mouse: predicted from Clint, Qh 90 mL/min/kg
[4] = PK and tissue distribution assay, single oral dose; type: in vivo, BALB/c mice; conditions: for concentration at 4 h: BALB/c, mouse, po, 25 mg/kg
[5] = Mouse acute toxicity assay; type: in vivo; conditions: single oral dose 200 mg/kg, mice n=3, 48 h
[6] = molecular target: Y strain T. cruzi CYP51A; assay: Spectral titration; type: binding, Trypanosoma cruzi; conditions: 0.5 μM CYP51, inhibitor 0.1–1 μM
Summary of the method: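 Y-strain T. cruzi CYP51A was expressed in E. coli and purified. It was titrated at 0.5 μM with test compound (0.1–1 μM) in 5 cm pathlength cuvettes. Difference spectra were read as Δ(A430−A411). Apparent dissociation constants came from nonlinear fits of absorbance change versus ligand concentration to the Morrison quadratic (tight-binding) equation.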

[7] = molecular target: L. infantum CYP51 (Leishmania infantum, UniProt A2TEF2); assay: Spectral titration; type: binding; conditions: 0.5 μM CYP51, inhibitor 0.1–1 μM
[8] = test system: Y strain T. cruzi CYP51A; assay: CYP51 activity inhibition; type: biochemical, Trypanosoma cruzi; conditions: Figure S1
Summary of the method: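 Y-strain T. cruzi CYP51A was expressed in E. coli and purified. Substrate was [3-3H]eburicol at 50 μM final and test compound at 1.1 μM final. After 60 s preincubation at 37 °C, 100 μM NADPH started the reaction. It ran 60 min, EtOAc extraction stopped it, and % inhibition was measured in triplicate, mean ± SD.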

[9] = mice, oral doses up to 200 mg/kg; cited from earlier work
[10] = human pooled liver microsomes 0.5 mg/mL, 1 μM test compound
[11] = rat pooled liver microsomes 0.5 mg/mL, 1 μM test compound
[12] = mouse pooled liver microsomes 0.5 mg/mL, 1 μM test compound
[13] = Balb/c mice, single oral dose 25 mg/kg
[14] = 4 hours after single oral 25 mg/kg, Balb/c mice, ±SEM, n=2, nd = below 0.1 μM

Row | Clint (estimated intrinsic clearance), Human [1, 10] [mL/min/kg body weight] | Clhep (hepatic clearance), Human [1] [mL/min/kg body weight] | Clhep (hepatic clearance), Rat [2] [mL/min/kg body weight] | Clint (estimated intrinsic clearance), Rat [2, 11] [mL/min/kg body weight] | Clint (estimated intrinsic clearance), Mouse [3, 12] [mL/min/kg body weight] | Clhep (hepatic clearance), Mouse [3] [mL/min/kg body weight] | Plasma life time (time until the compound becomes undetectable) [4, 13] [h] | Molecule | also measured
1 | 22.3 | 10.8 | 20.8 | 29.7 | 105 | 48.4 | 10 | O=C(N[C@@H](Cn1ccnc1)c1ccc(-c2ccc(F)cc2)cc1Cl)c1ccc(-c2nnc(-c3ccccn3)o2)cc1 [Compound 2, (R)-N-(1-(3-Chloro-4´-fluoro-[1,1´-biphenyl]-4-yl)-2-(1H-imidazol-1-yl)ethyl)-4-(5-(pyridin-2-yl)-1,3,4-oxadiazol-2-yl)benzamide] | –
2 | 20.9 | 10.5 | 46.9 | 142 | 34.2 | 24.8 | <10 | O=C(N[C@@H](Cn1ccnc1)c1ccc(-c2ccccc2)cc1Cl)c1ccc(-c2nnc(-c3ccccc3)o2)cc1 [Compound 4, (R)-N-(1-(3-Chloro-[1,1´-biphenyl]-4-yl)-2-(1H-imidazol-1-yl)ethyl)-4-(5-phenyl-1,3,4-oxadiazol-2-yl)benzamide] | Plasma Cp, max ([4]; Balb/c mice, single oral dose 25 mg/kg, nd = below 0.1 μM (detection limit)): 28 µM
3 | 21.2 | 10.6 | 45.6 | 131 | 220 | 63.9 | <16 | [2H]c1c([2H])c([2H])c(-c2ccc([C@H](Cn3ccnc3)NC(=O)c3ccc(-c4nnc(-c5ccccc5)o4)cc3)c(Cl)c2)c([2H])c1[2H] [Compound 5, (R)-N-(1-(3-Chloro-[1,1´-biphenyl]-4-yl-2´,3´,4´,5´,6´-d5)-2-(1H-imidazol-1-yl)ethyl)-4-(5-phenyl-1,3,4-oxadiazol-2-yl)benzamide] | concentration at 4 h ([4]; blood): 4 ± 2 µM; concentration at 4 h ([4]; brain): 0.2 µM; concentration at 4 h ([4]; heart): 3 ± 0.5 µM; concentration at 4 h ([4]; lung): 26 ± 4 µM; Cp,max, fold lower (vs compound 4) ([4]; single oral 25 mg/kg): 2 fold
4 | 11.6 | 7.46 | 31.7 | 58.1 | 127 | 52.6 | – | CS(=O)(=O)c1ccc(-c2ccc([C@H](Cn3ccnc3)NC(=O)c3ccc(-c4nnc(-c5ccccc5)o4)cc3)c(Cl)c2)cc1 [Compound 6, (R)-N-(1-(3-Chloro-4´-(methylsulfonyl)-[1,1´-biphenyl]-4-yl)-2-(1H-imidazol-1-yl)ethyl)-4-(5-phenyl-1,3,4-oxadiazol-2-yl)benzamide] | Oral bioavailability ([4]; single oral 25 mg/kg, no trace in plasma or tissues except intestine): not orally bioavailable
5 | 16.5 | 9.24 | 33.5 | 64.3 | 87.7 | 44.4 | – | O=C(N[C@@H](Cn1ccnc1)c1ccc(Cl)cc1Cl)c1ccc(-c2nnc(-c3ccc(OCC(F)(F)F)cc3F)o2)cc1 [Compound 8, (R)-N-(1-(2,4-Dichlorophenyl)-2-(1H-imidazol-1-yl)ethyl)-4-(5-(2-fluoro-4-(2,2,2-trifluoroethoxy)phenyl)-1,3,4-oxadiazol-2-yl)benzamide] | –
6 | 13.9 | 8.35 | 23.6 | 35.5 | 59.8 | 35.9 | – | O=C(N[C@@H](Cn1ccnc1)c1ccc(-c2ccc(F)cc2)cc1Cl)c1ccc(-c2nnc(-c3ccccc3)o2)cc1 [VFV-Cl, (R)-N-(1-(3-Chloro-4´-fluoro-[1,1´-biphenyl]-4-yl)-2-(1H-imidazol-1-yl)ethyl)-4-(5-phenyl-1,3,4-oxadiazol-2-yl)benzamide] | Increase of concentrations in tissues at 50 mg/kg ([4]; 50 mg/kg vs 25 mg/kg, data not shown): about 1.5 fold; Metabolism ([M+34] metabolite) when extracted from mice plasma ([4]; 3 and 10 h after single oral 25 mg/kg, HPLC (Figure 4)): almost no metabolism
7 | – | – | – | – | – | – | – | O=C(N[C@@H](Cn1ccnc1)c1ccc(Cl)cc1Cl)c1ccc(-c2nnc(-c3ccccc3)o2)cc1 [VNI, (R)-N-(1-(2,4-dichlorophenyl)-2-(1H-imidazol-1-yl)ethyl)-4-(5-phenyl-1,3,4-oxadiazol-2-yl)benzamide] | Acute toxicity [9]: no acute toxicity

Row | Molecule | Clint (estimated intrinsic clearance), Human [1, 10] [mL/min/kg body weight] | Clhep (hepatic clearance), Human [1] [mL/min/kg body weight] | Clhep (hepatic clearance), Rat [2] [mL/min/kg body weight] | Clint (estimated intrinsic clearance), Rat [2, 11] [mL/min/kg body weight] | Clint (estimated intrinsic clearance), Mouse [3, 12] [mL/min/kg body weight] | Clhep (hepatic clearance), Mouse [3] [mL/min/kg body weight] | Plasma life time (time until the compound becomes undetectable) [4, 13] [h] | also measured
8 | O=C(N[C@@H](Cn1ccnc1)c1c(F)cc(-c2ccc(F)cc2)cc1F)c1ccc(-c2nnc(-c3ccccc3)o2)cc1 [Compound 7, (R)-N-(2-(1H-Imidazol-1-yl)-1-(3,4´,5-trifluoro-[1,1′-biphenyl]-4-yl)ethyl)-4-(5-phenyl-1,3,4-oxadiazol-2-yl)benzamide] | 19.4 | 10.1 | 31.1 | 55.8 | 237 | 65.2 | >24 | Acute toxicity, clinical observation [5]: No detectable side effects; Apparent binding affinity to Y strain T. cruzi CYP51A [6]: low nanomolar concentration range; Apparent binding affinity to L. infantum CYP51 [7]: low nanomolar concentration range; Inhibition of Y strain T. cruzi CYP51A enzymatic activity [8]: completely inhibited
9 | O=C(N[C@@H](Cn1ccnc1)c1ccc(Cl)cc1Cl)c1ccc(-c2nnc(-c3ccc(F)c(F)c3)o2)cc1 [Compound 9, (R)-N-(1-(2,4-Dichlorophenyl)-2-(1H-imidazol-1-yl)ethyl)-4-(5-(3,4-difluorophenyl)-1,3,4-oxadiazol-2-yl)benzamide] | 7.53 | 5.54 | 21.4 | 30.9 | 55.8 | 34.5 | – | Acute toxicity, clinical observation [5]: No detectable side effects; Apparent binding affinity to Y strain T. cruzi CYP51A [6]: low nanomolar concentration range; Apparent binding affinity to L. infantum CYP51 [7]: low nanomolar concentration range; Inhibition of Y strain T. cruzi CYP51A enzymatic activity [8]: stronger potency
10 | O=C(N[C@@H](Cn1ccnc1)c1ccc(-c2ccc(F)cc2)cc1F)c1ccc(-c2nnc(-c3ccccc3)o2)cc1 [VFV, (R)-N-(1-(3,4′-difluoro-[1,1′-biphenyl]-4-yl)-2-(1H-imidazol-1-yl)ethyl)-4-(5-phenyl-1,3,4-oxadiazol-2-yl)benzamide, reference compound] | 29.9 | 12.3 | 14.2 | 17.7 | 145 | 55.6 | >24 | Acute toxicity [9]: no acute toxicity
11 | (R)-N-(1-(3-Chloro-4´-(trifluoromethyl)-[1,1´-biphenyl]-4-yl)-2-(1H-imidazol-1-yl)ethyl)-4-(5-(pyridin-4-yl)-1,3,4-oxadiazol-2-yl)benzamide [Compound 3] | 23.5 | 11.1 | 29.9 | 52.3 | 99.0 | 47.1 | – | t½ (in vitro half-life), Human [1, 10]: 53 min; t½ (in vitro half-life), Rat [2, 11]: 54 min; t½ (in vitro half-life), Mouse [3, 12]: 55 min; Tissue distribution, Heart [4, 14]: 0.1 µM; Tissue distribution, Liver [4, 14]: 0.4 µM; Tissue distribution, Lung [4, 14]: 1 ± 1 µM
